# Measurements from article PMC7825275 (Cancer chemotherapy and pharmacology, 2019).
# Tested on: patients with advanced solid tumors
# Assay type: in vivo, human
# Summary of the method: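 Standard 3+3 escalation with modified Fibonacci steps. Oral veliparib was given every 12 h on days 1–7 of 21-day cycles, with IV carboplatin/paclitaxel on day 3. For the first 46 patients, cycle 1 was chemotherapy alone and DLT was scored in cycle 2; afterwards all three agents were given in cycle 1, which was the DLT cycle. Growth factors were barred in cycles 1–2. MTD was the highest dose with ≤1/6 DLTs.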
smiles,measurement,setting,value
C[C@]1(c2nc3c(C(N)=O)cccc3[nH]2)CCCN1 [veliparib],patients with dose-limiting toxicities during DLT observation cycle,all dose levels,8 patients
same,DLTs at dose level 7,veliparib 80 mg bid,1/6
same,"DLTs at the MAD, patients with DLT of evaluable patients","veliparib 120 mg BID, paclitaxel 200 mg/m^2, carboplatin AUC 6, febrile neutropenia, hyponatremia",2 of 7
same,"maximum administered dose (MAD), veliparib dose",with paclitaxel 200 mg/m^2 and carboplatin AUC 6 (dose level 8),120 mg BID
